Reference: ChEMBL document CHEMBL4330163, “Veluflavanones A-P, Cytotoxic Geranylated Flavanones from Dalbergia velutina Stems” (J Nat Prod, 2019)

Legend:
Format in all cases: functional, cell-based
HeLa S3 = experiment: Cytotoxicity against human HeLaS3 cells by MTT assay
Procedure, shortened: (§1)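 Modified MTT colorimetric assay on five human cancer lines (KB epidermoid, HeLa S3 cervical, MCF-7 breast, Hep G2 hepatocellular, HT-29 colon adenocarcinoma). Doxorubicin was run as positive control.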

KB = experiment: Cytotoxicity against human KB cells by MTT assay; procedure, shortened: as §1
HT-29 = experiment: Cytotoxicity against human HT-29 cells by MTT assay; procedure, shortened: as §1
HepG2 = experiment: Cytotoxicity against human HepG2 cells by MTT assay; procedure, shortened: as §1
MCF7 = experiment: Cytotoxicity against human MCF7 cells by MTT assay; procedure, shortened: as §1

| SMILES | IC50 (HeLa S3) [µM] | IC50 (KB) [µM] | IC50 (HT-29) [µM] | IC50 (HepG2) [µM] | IC50 (MCF7) [µM] |
| --- | --- | --- | --- | --- | --- |
| CC1(CCC(O)C(C)(C)O)CCc2c(ccc3c2O[C@H](c2ccc(O)cc2)CC3=O)O1 (stereo not given in full) | > 10 | > 10 | > 10 | > 10 | > 10 |
| CC1=CCC(O)C(C)(C)C1Cc1c(O)ccc2c1O[C@H](c1ccc(O)cc1)CC2=O (stereo not given in full) | > 10 | > 10 | > 10 | > 10 | > 10 |
| C=C(C)C(O)CCC1(C)CCc2c(ccc3c2O[C@H](c2ccc(O)cc2)CC3=O)O1 (stereo not given in full) | > 10 | > 10 | > 10 | > 10 | > 10 |
| CC(C)=CCCC1(C)Oc2ccc3c(c2CC1O)O[C@H](c1ccc(O)cc1)CC3=O (stereo not given in full) | > 10 | > 10 | > 10 | > 10 | > 10 |
| CC1(CCC2OC2(C)C)CCc2c(ccc3c2O[C@H](c2ccc(O)cc2)CC3=O)O1 (stereo not given in full) | 8.3 | > 10 | > 10 | > 10 | > 10 |
| C=C(C)/C=C/CC1(C)CCc2c(ccc3c2O[C@H](c2ccc(O)cc2)CC3=O)O1 (stereo not given in full) | > 10 | > 10 | > 10 | > 10 | > 10 |
| C/C(=C\Cc1c(O)ccc2c1O[C@H](c1ccc(O)cc1)CC2=O)C/C=C/C(C)(C)O | > 10 | > 10 | > 10 | > 10 | > 10 |
| CC(C)(O)/C=C/CC1(C)CCc2c(ccc3c2O[C@H](c2ccc(O)cc2)CC3=O)O1 (stereo not given in full) | 6.6 | > 10 | > 10 | > 10 | > 10 |
| C=C(C)C(O)CC/C(C)=C/Cc1c(O)ccc2c1O[C@H](c1ccc(O)cc1)CC2=O (stereo not given in full) | > 10 | > 10 | > 10 | > 10 | > 10 |
| COc1cccc2c1C(=O)c1c(O)c3c(c(O)c1C2=O)C[C@@](O)(C(=O)CO)C[C@@H]3O[C@H]1C[C@H](N)[C@H](O)[C@H](C)O1 [DOXORUBICIN] | 0.03 | 0.13 | 0.34 | 1.07 | 0.61 |
| CC(C)=CCCC1(C)CCc2c(ccc3c2O[C@H](c2ccc(O)cc2)CC3=O)O1 (stereo not given in full) | 8.1 | 9.9 | > 10 | > 10 | 9.9 |
| CC(C)=CCC/C(C)=C/Cc1c(O)ccc2c1O[C@H](c1ccc(O)cc1)CC2=O | > 10 | > 10 | > 10 | > 10 | > 10 |
| C=C(CCC=C(C)C)C(O)Cc1c(O)ccc2c1O[C@H](c1ccc(O)cc1)CC2=O (stereo not given in full) | > 10 | > 10 | > 10 | > 10 | > 10 |
| COC(C)(C)/C=C/C/C(C)=C/Cc1c(O)ccc2c1O[C@H](c1ccc(O)cc1)CC2=O | > 10 | > 10 | > 10 | > 10 | > 10 |
| CC(C)=CCCC(C)(O)C1Cc2c(ccc3c2O[C@H](c2ccc(O)cc2)CC3=O)O1 (stereo not given in full) | > 10 | > 10 | > 10 | > 10 | > 10 |
| CC(C)=CCCC1(C)CCc2c(cc(O)c3c2O[C@H](c2ccc(O)cc2)CC3=O)O1 (stereo not given in full) | 9.9 | > 10 | > 10 | > 10 | > 10 |
| COC(C)(C)/C=C/CC1(C)CCc2c(ccc3c2O[C@H](c2ccc(O)cc2)CC3=O)O1 (stereo not given in full) | 8.6 | > 10 | > 10 | > 10 | > 10 |
| COC(C=C(C)C)C/C(C)=C/Cc1c(O)ccc2c1O[C@H](c1ccc(O)cc1)CC2=O (stereo not given in full) | > 10 | > 10 | > 10 | > 10 | > 10 |
